# In ChEMBL document CHEMBL4699498 (J Med Chem, 2020):
# The source made the active and inactive calls. No cut-off for these calls is given here.
# Columns and labels:
# [1] = Plasma concentration in ICR mouse at 25 mg/kg, ip at 8 hrs postinjection by LC-tandem mass spectrometry analysis; type: ADME, organism-based
# How it was run: (§1)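 Female ICR mice (20-23 g, 6-7 weeks old, n = 3) received a single 25 mg/kg intraperitoneal dose formulated in 5% DMSO/15% Solutol HS15/80% D5W. Plasma was sampled at 0.5, 1, 2, 4, 6, 8 and 24 h and protein-precipitated with methanol. Compound was quantified by LC-MS/MS against a standard curve.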
# [2] = biological target: T1, Protein cereblon/Poly [ADP-ribose] polymerase 1 (Homo sapiens, UniProt P09874+Q96SW2); experiment: Protac activity at CRBN/PARP1 in human MDA-MB-436 cells assessed as induction of PARP1 degradation at 30 nM incubated for 24 hrs in presence of proteasome inhibitor carfilzomib by Western blot analysis
# Target sequence in this assay (P09874 2-1014 limits assumed): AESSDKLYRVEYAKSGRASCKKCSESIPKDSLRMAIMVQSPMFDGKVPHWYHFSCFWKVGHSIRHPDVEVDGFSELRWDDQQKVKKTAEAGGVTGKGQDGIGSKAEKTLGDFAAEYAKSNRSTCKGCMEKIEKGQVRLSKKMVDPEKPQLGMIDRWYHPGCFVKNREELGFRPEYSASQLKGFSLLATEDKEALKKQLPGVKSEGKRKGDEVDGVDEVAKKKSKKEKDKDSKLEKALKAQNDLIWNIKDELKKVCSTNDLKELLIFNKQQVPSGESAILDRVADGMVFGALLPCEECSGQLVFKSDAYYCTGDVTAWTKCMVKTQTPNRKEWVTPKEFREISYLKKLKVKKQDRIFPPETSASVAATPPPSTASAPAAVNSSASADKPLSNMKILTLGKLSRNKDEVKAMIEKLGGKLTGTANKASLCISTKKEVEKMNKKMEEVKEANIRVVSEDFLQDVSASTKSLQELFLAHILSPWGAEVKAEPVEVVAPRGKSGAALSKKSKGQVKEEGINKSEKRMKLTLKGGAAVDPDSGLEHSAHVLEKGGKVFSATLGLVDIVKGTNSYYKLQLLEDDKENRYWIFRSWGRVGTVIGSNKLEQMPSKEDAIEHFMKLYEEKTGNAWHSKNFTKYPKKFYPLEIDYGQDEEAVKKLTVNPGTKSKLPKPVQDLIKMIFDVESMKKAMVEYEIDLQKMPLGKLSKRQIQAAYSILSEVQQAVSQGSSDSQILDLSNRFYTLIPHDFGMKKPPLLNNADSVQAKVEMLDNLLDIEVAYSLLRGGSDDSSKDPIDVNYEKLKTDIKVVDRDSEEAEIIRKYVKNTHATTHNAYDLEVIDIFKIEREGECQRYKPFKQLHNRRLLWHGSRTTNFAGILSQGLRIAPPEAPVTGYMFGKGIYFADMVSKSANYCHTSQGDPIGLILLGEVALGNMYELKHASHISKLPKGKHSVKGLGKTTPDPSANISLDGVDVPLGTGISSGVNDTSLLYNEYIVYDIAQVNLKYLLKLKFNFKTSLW
# Target sequence in this assay (Q96SW2 whole entry partner): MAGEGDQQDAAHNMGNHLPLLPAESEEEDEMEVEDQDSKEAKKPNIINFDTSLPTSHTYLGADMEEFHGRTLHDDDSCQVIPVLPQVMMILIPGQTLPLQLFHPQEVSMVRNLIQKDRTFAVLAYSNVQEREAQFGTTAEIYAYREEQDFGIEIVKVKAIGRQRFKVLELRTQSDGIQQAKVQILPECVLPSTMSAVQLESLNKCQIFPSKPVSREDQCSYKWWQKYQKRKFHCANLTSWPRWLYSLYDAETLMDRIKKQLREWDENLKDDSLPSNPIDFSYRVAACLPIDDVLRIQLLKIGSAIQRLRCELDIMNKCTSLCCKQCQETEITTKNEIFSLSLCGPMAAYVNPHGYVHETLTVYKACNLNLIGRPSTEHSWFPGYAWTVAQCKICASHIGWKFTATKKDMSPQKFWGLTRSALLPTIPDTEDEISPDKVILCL
# [3] = biological target: T1, Protein cereblon/Poly [ADP-ribose] polymerase 1; experiment: Protac activity at CRBN/PARP1 in human MDA-MB-436 cells assessed as induction of PARP1 degradation at 30 nM incubated for 24 hrs in presence of NEDD8-activating E1 enzyme inhibitor MLN4924 by Western blot analysis
# Target sequence in this assay (P09874 2-1014 limits assumed): as the sequence (P09874 2-1014 limits assumed) above
# Target sequence in this assay (Q96SW2 whole entry partner): as the sequence (Q96SW2 whole entry partner) above
# [4] = biological target: T1, Protein cereblon/Poly [ADP-ribose] polymerase 1; experiment: Protac activity at CRBN/PARP1 in human MDA-MB-231 cells assessed as induction of PARP1 degradation at 30 nM incubated for 1 to 24 hrs by Western blot analysis; type: cell-based; conditions: time hrs 1-24
# Target sequence in this assay (P09874 2-1014 limits assumed): as the sequence (P09874 2-1014 limits assumed) above
# Target sequence in this assay (Q96SW2 whole entry partner): as the sequence (Q96SW2 whole entry partner) above
# [5] = biological target: T1, Protein cereblon/Poly [ADP-ribose] polymerase 1; experiment: Protac activity at CRBN/PARP1 in human MDA-MB-468 cells assessed as induction of PARP1 degradation at 30 nM incubated for 1 to 24 hrs by Western blot analysis; type: cell-based; conditions: time hrs 1-24
# Target sequence in this assay (P09874 2-1014 limits assumed): as the sequence (P09874 2-1014 limits assumed) above
# Target sequence in this assay (Q96SW2 whole entry partner): as the sequence (Q96SW2 whole entry partner) above
# [6] = biological target: T1, Protein cereblon/Poly [ADP-ribose] polymerase 1; experiment: Protac activity at CRBN/PARP1 in human PC-3 cells assessed as induction of PARP1 degradation at 30 nM incubated for 1 to 24 hrs by Western blot analysis; type: cell-based; conditions: time hrs 1-24
# Target sequence in this assay (P09874 2-1014 limits assumed): as the sequence (P09874 2-1014 limits assumed) above
# Target sequence in this assay (Q96SW2 whole entry partner): as the sequence (Q96SW2 whole entry partner) above
# [7] = biological target: T1, Protein cereblon/Poly [ADP-ribose] polymerase 1; experiment: Protac activity at CRBN/PARP1 in human MDA-MB-436 cells assessed as induction of PARP1 degradation at 30 nM incubated for 24 hrs in presence of 0.1 to 1 uM PARP1 inhibitor olaparib by Western blot analysis
# Target sequence in this assay (P09874 2-1014 limits assumed): as the sequence (P09874 2-1014 limits assumed) above
# Target sequence in this assay (Q96SW2 whole entry partner): as the sequence (Q96SW2 whole entry partner) above
# [8] = biological target: T1, Protein cereblon/Poly [ADP-ribose] polymerase 1; experiment: Protac activity at CRBN/PARP1 in human LNCaP cells assessed as induction of PARP1 degradation measured after 24 hrs by Western blot analysis; type: cell-based
# How it was run: (§2)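 Concentration-response over a wide range, 24 h exposure; PARP1 quantified by western blot and normalized to β-tubulin density; DC50 derived from two biologically independent experiments.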
# Target sequence in this assay (P09874 whole entry): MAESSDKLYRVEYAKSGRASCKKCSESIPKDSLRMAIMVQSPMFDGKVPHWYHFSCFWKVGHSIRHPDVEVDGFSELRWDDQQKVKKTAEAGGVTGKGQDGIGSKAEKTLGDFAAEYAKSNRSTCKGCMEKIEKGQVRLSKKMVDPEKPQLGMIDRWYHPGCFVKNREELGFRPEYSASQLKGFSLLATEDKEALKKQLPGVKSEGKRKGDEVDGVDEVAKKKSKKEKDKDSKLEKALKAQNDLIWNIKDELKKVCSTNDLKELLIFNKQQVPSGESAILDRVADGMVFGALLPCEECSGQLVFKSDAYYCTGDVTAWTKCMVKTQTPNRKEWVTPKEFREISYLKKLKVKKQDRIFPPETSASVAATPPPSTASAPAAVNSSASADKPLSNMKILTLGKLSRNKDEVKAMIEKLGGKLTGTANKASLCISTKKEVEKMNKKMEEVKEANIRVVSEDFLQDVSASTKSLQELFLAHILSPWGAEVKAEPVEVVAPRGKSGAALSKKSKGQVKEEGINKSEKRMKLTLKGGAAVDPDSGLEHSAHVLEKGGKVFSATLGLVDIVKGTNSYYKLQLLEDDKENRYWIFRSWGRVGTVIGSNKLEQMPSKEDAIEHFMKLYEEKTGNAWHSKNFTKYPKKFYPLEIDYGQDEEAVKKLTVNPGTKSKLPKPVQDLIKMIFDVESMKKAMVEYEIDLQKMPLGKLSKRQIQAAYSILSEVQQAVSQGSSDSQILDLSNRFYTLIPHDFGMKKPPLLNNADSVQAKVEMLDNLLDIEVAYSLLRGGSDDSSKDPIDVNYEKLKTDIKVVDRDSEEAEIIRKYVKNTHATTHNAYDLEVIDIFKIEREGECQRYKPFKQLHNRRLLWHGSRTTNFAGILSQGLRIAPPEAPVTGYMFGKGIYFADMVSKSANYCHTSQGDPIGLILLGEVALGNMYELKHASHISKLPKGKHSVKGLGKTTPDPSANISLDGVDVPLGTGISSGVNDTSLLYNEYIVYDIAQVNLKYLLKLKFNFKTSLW
# Target sequence in this assay (Q96SW2 whole entry): as the sequence (Q96SW2 whole entry partner) above
# [9] = Acute toxicity in Balb/c mouse assessed as lethality at 25 to 50 mg/kg, ip administered 5 times a week for 3 weeks; type: organism-based; conditions: in vivo, 504 h
# How it was run: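 Male BALB/c nude mice (5–6 weeks) received 5×10^6 Capan-1 cells s.c. in the right armpit. At a mean tumour volume of about 150 mm³, mice were randomised by tumour volume and body weight, 6 per group. Dosing was i.p. in 5% DMSO/20% PEG400/10% Cremophor EL/65% saline, once daily five times per week for 3 weeks. Body weight was measured 2–3 times weekly.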
# MCF-10A = experiment: Cytotoxicity against human MCF-10A cells assessed as reduction in cell viability incubated for 120 hrs by CCK-8 assay; type: cell-based
# MDA-MB-436 = experiment: Antiproliferative activity against human MDA-MB-436 cells assessed as cell growth inhibition incubated for 7 days by CCK-8 assay; type: functional, cell-based; conditions: MDA-MB-436, 168 h
# How it was run: (§3)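 Cells were sub-cultured at least twice and seeded for 24 h before dosing. Compounds came from 10 mM DMSO stocks, given as 10 points of 3-fold serial dilution starting at 10-20 μM. Incubation was about 7 days (Capan-1 13 days) at 37 °C, 5% CO2. Read-out was CCK-8 absorbance at 450 nm, as % growth versus DMSO wells (duplicate wells). IC50 was fitted by nonlinear regression; three independent experiments.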
# [10] = biological target: T1, Protein cereblon/Poly [ADP-ribose] polymerase 1; experiment: Protac activity at CRBN/PARP1 in human MDA-MB-436 cells assessed as induction of PARP1 degradation at 30 nM measured within 1 hr by Western blot analysis; type: cell-based; conditions: time hrs <=1
# How it was run: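 Time course at 30 nM in MDA-MB-436 or SW620 cells; PARP1 immunoblotted at successive time points, β-tubulin as loading control.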
# [11] = AUCall in ICR mouse at 25 mg/kg, ip by LC-tandem mass spectrometry analysis; type: ADME, organism-based; parameters: dose 25 mg/kg; conditions: in vivo; how it was run: as §1
# [12] = biological target: T1, Protein cereblon/Poly [ADP-ribose] polymerase 1; experiment: Protac activity at CRBN/PARP1 in human SW-620 cells assessed as induction of PARP1 degradation at 10 nM incubated for 24 hrs by Western blot analysis relative to control; type: cell-based
# [13] = biological target: T1, Protein cereblon/Poly [ADP-ribose] polymerase 1; experiment: Protac activity at CRBN/PARP1 in human PC-3 cells assessed as induction of PARP1 degradation measured after 24 hrs by Western blot analysis; type: cell-based; how it was run: as §2
# Target sequence in this assay (P09874 whole entry): as the sequence (P09874 whole entry) above
# Target sequence in this assay (Q96SW2 whole entry): as the sequence (Q96SW2 whole entry partner) above
# [14] = Plasma concentration in ICR mouse at 25 mg/kg, ip at 1 hr postinjection by LC-tandem mass spectrometry analysis; type: ADME, organism-based; how it was run: as §1
# CAPAN-1 = experiment: Antitumor activity against Capan1 cells xenografted in Balb/c mouse assessed as tumor growth inhibition at 25 mg/kg, ip administered 5 times a week for 3 weeks; type: functional, organism-based
# How it was run: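 Male BALB/c nude mice (5-6 weeks old) carried subcutaneous Capan-1 xenografts (5×10^6 cells, right armpit). At ~150 mm³ they were randomized (6 per group). Dosing was 100 mg/kg by oral gavage daily for 21 days, or 25 mg/kg intraperitoneally 5 times a week for 3 weeks. Vehicle was 5% DMSO/20% PEG400/10% Cremophor EL/65% saline. Tumor volume was (length/2)×width², measured 2-3 times weekly.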
# HCC1937 = experiment: Antiproliferation activity against human HCC1937 assessed as cell growth inhibition incubated for 7 days by CCK-8 assay; type: functional, cell-based; conditions: time 7.0 day; how it was run: as §3
# SW-620 = experiment: Antiproliferation activity against human SW620 assessed as cell growth inhibition incubated for 7 days by CCK-8 assay; type: functional, cell-based; conditions: time 7.0 day; how it was run: as §3
# [15] = biological target: T1, Protein cereblon/Poly [ADP-ribose] polymerase 1; experiment: Protac activity at CRBN/PARP1 in human SW620 cells assessed as reduction in PARP1 protein level at 0.01 to 10 uM incubated for 12 hrs by western blot analysis; type: cell-based; conditions: SW-620, dose microM 0.01-10, time 12.0 hrs
# How it was run: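 MDA-MB-436 or SW620 cells dosed at 1, 10, 100, 1000 nM and 10 µM for 12 h; PARP1 assessed by western blot of RIPA lysates (20-30 µg protein), β-tubulin as loading control.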
# [16] = biological target: T1, Protein cereblon/Poly [ADP-ribose] polymerase 1; experiment: Protac activity at CRBN/PARP1 in human CAPAN-1 cells assessed as induction of PARP1 degradation incubated for 24 hrs by Western blot analysis; type: cell-based
# How it was run: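 Capan-1 cells were treated 24 h (1-1000 nM, or a wider dose range for DC50). Lysis was in RIPA buffer with protease inhibitors, and 20-30 μg protein was blotted. PARP1 was normalized to β-tubulin and to DMSO control, quantified by densitometry. DC50 came from two independent experiments.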
# Target sequence in this assay (P09874 whole entry): as the sequence (P09874 whole entry) above
# Target sequence in this assay (Q96SW2 whole entry): as the sequence (Q96SW2 whole entry partner) above
smiles,measurement,setting,value
O=C(CCCCCCCCCCC(=O)N1CCN(C(=O)c2cc(Cc3n[nH]c(=O)c4ccccc34)ccc2F)CC1)NCCNc1cccc2c1C(=O)N(C1CCC(=O)NC1=O)C2=O (stereo unspecified),concentration at 8 h,[1],95 nM
same,Activity,[2],inactive
same,Activity,[3],inactive
same,Activity,[4],Active
same,Activity,[5],Active
same,Activity,[6],Active
same,Activity,[7],inactive
same,DC50,[8],1.08 nM
same,Activity,[9],Non-Toxic
same,Activity,MCF-10A,Non-Toxic
same,IC50,MDA-MB-436,19 nM
same,Activity,[10],Active
same,AUC,[11],5320 ng·h/mL
same,Activity,[12],> 99%
same,DC50,[13],0.578 nM
same,concentration at 1 h,[14],1830 nM
same,Activity,CAPAN-1,Active
same,Activity,HCC1937,Active
same,Activity,SW-620,Active
same,Activity,[15],Active
same,DC50,[16],6.72 nM
